Experimental findings from ChEMBL document CHEMBL3525985, “Regiospecificity and stereospecificity of human UDP-glucuronosyltransferases in the glucuronidation of estriol, 16-epiestriol, 17-epiestriol, and 13-epiestradiol” (Drug Metab Dispos, 2013) are described below.

The target of data set [1] is T1, UDP-glucuronosyltransferase 2B7 (Homo sapiens, UniProt P16662).
T1 sequence (P16662 whole entry): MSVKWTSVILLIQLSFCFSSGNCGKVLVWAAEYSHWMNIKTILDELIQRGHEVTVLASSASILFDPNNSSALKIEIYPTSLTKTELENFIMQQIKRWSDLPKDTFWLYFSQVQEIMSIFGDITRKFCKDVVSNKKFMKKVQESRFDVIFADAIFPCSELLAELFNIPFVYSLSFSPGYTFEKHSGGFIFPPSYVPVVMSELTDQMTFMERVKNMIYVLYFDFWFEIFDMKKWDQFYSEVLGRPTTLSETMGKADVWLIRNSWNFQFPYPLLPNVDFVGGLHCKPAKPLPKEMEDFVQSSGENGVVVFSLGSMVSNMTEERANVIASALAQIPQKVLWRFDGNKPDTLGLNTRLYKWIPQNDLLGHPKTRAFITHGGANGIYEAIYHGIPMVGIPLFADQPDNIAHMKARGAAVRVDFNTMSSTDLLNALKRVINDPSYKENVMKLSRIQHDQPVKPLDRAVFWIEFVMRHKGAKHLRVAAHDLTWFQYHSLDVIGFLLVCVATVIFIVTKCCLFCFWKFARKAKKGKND
The data set is described as follows: Drug level assessed as recombinant human C-terminal His-tagged UGT2B7-mediated compound formation from 200 uM 17-epiestriol after 15 to 60 mins by HPLC analysis in presence of UDPGA. In kind it is ADME. Particulars: recombinant enzyme. The gist of the method:
(§1)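 UGT-enriched insect cell membranes (5 or 50 µg) in 50 mM phosphate pH 7.4, 10 mM MgCl2, 5 mM UDPGA; substrate 200 µM in DMSO (10% final); 15–60 min at 37°C; stopped with perchloric acid, on ice, centrifuged; glucuronides resolved by HPLC. Triplicates, no-UDPGA controls; rates normalized to relative UGT expression; substrate consumption ≤10%.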

The target in data set [2] is T2, UDP-glucuronosyltransferase 1A10 (Homo sapiens, UniProt Q9HAW8).
T2 sequence (Q9HAW8 whole entry): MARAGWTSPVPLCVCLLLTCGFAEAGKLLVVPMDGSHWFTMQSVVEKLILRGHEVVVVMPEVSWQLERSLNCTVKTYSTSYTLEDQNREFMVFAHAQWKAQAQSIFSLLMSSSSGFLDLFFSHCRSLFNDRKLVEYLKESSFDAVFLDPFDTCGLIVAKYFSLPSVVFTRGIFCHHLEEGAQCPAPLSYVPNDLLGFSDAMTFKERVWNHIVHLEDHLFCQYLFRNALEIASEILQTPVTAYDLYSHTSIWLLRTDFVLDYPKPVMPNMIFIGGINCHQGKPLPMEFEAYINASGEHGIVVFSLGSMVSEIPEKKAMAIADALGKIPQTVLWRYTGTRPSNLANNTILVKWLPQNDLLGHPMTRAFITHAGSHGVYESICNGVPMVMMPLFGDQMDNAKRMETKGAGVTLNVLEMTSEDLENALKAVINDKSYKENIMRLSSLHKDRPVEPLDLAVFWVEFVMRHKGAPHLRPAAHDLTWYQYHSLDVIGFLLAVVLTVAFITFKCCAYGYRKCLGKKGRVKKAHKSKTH
The data set is described as follows: Drug level assessed as recombinant human C-terminal His-tagged UGT1A10-mediated compound formation from 200 uM estriol after 15 to 60 mins by […] analysis in presence of UDPGA. The class given is ADME. Particulars: recombinant enzyme. Summed up:
as §1

Data set [3] has as its system C[C@]12CC[C@@H]3c4ccc(O)cc4CC[C@H]3[C@@H]1C[C@@H](O)[C@@H]2O. The data set is described as follows: Drug metabolism assessed as human UGT1A10 F93G mutant-mediated estriol-3-glucuronide formation after 15 to 60 mins by Michaelis-Menten equation analysis in presence of UDPGA. In kind it is ADME. Summed up:
(§2)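 UGT-enriched insect cell membranes (5 or 50 µg) were incubated with 0.2–300 µM aglycone in DMSO (10% final), 5 mM UDPGA, 10 mM MgCl2 and 50 mM phosphate pH 7.4 at 37°C. Reactions were stopped with perchloric acid and glucuronides measured by HPLC. Assays were in triplicate with substrate consumption ≤10%, rates normalized to relative UGT expression, and kinetics fitted to Michaelis-Menten.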

In data set [4] the test system is [H][C@@]12CCc3cc(O)ccc3[C@@]1([H])CC[C@]1(C)[C@H](O)[C@H](O)C[C@@]21[H]. The data set is described as follows: Drug metabolism assessed as human UGT1A10 F93G mutant-mediated 17-epiestriol-3-glucuronide formation after 15 to 60 mins by Michaelis-Menten equation analysis in presence of UDPGA. The class given is ADME. The gist of the method: as §2
Data set [5] relates to C[C@]12CC[C@@H]3c4ccc(O)cc4CC[C@H]3[C@@H]1C[C@H](O)[C@@H]2O. The data set can be described thus: Drug metabolism assessed as human UGT1A10 F93G mutant-mediated 16-epiestriol-3-glucuronide formation after 15 to 60 mins by Michaelis-Menten equation analysis in presence of UDPGA. The class given is ADME. Summed up: as §2
For data set [6], the target named is T1, UDP-glucuronosyltransferase 2B7. The data set is described as follows: Drug level assessed as recombinant human C-terminal His-tagged UGT2B7-mediated compound formation from 8 mg 16-epiestriol after 5 hrs by NMR spectroscopic analysis in presence of UDPGA. The class given is ADME. The conditions noted are these: recombinant enzyme. Summed up: (§3)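 Preparative biosynthesis: 4 mg 17-epiestriol or 8 mg 16-epiestriol with UGT2B7-enriched insect cell homogenate in 50 mM phosphate pH 7.4, 10 mM MgCl2, 50 mM UDPGA, 10% DMSO. Glucuronides fractionated by HPLC (0.1% HCOOH replacing phosphate, UV 280 nm), concentrated, lyophilized, then examined by NMR.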

The target of data set [7] is T2, UDP-glucuronosyltransferase 1A10. The data set is described as follows: Drug level assessed as recombinant human C-terminal His-tagged UGT1A10-mediated compound formation from 200 uM 16-epiestriol after 15 to 60 mins by […] analysis in presence of UDPGA. Particulars: recombinant enzyme. The class given is ADME. Summed up: as §1
Data set [8] addresses T1, UDP-glucuronosyltransferase 2B7. The data set can be described thus: Drug level assessed as recombinant human C-terminal His-tagged UGT2B7-mediated compound formation from 4 mg 17-epiestriol after 5 hrs by NMR spectroscopic analysis in presence of UDPGA. In kind it is ADME. The conditions noted are these: recombinant enzyme. Summed up: as §3
Data set [9] relates to UGT2A2 (Homo sapiens). The data set can be described thus: Drug level assessed as recombinant human C-terminal His-tagged UGT2A2-mediated compound formation from at 200 uM 13-epiestradiol after 15 to 60 mins by HPLC analysis in presence of UDPGA. The conditions noted are these: recombinant enzyme.
Substrate in data set [10]: [H][C@@]12CCc3cc(O)ccc3[C@@]1([H])CC[C@]1(C)[C@H](O)[C@H](O)C[C@@]21[H]
The data set can be described thus: Drug metabolism assessed as recombinant human C-terminal His-tagged UGT2B7-mediated 17-epiestriol-16-glucuronide formation after 15 to 60 mins by Michaelis-Menten equation analysis in presence of UDPGA. The class given is ADME. Summed up: as §2

Substrate in data set [11]: C[C@]12CC[C@@H]3c4ccc(O)cc4CC[C@H]3[C@@H]1C[C@H](O)[C@@H]2O
The data set can be described thus: Drug metabolism assessed as recombinant human C-terminal His-tagged UGT2B7-mediated 16-epiestriol-16-glucuronide formation after 15 to 60 mins by Michaelis-Menten equation analysis in presence of UDPGA. In kind it is ADME. Summed up:
(§4)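 For kinetics, the aglycone ranged from 0.2 to 300 μM in DMSO (10% final) with 5 mM UDPGA, 10 mM MgCl₂ and 50 mM phosphate pH 7.4. Enzyme was UGT-enriched insect cell membranes. Incubation was 15–60 min at 37°C, in triplicate, keeping substrate consumption ≤10%. Products were measured by HPLC and fitted to Michaelis-Menten. Rates were normalized to expression level.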

Substrate in data set [12]: C[C@]12CC[C@@H]3c4ccc(O)cc4CC[C@H]3[C@@H]1C[C@@H](O)[C@@H]2O
The data set can be described thus: Drug metabolism assessed as recombinant human C-terminal His-tagged UGT2B7-mediated estriol-16-glucuronide formation after 15 to 60 mins by Michaelis-Menten equation analysis in presence of UDPGA. In kind it is ADME. The gist of the method: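 Kinetics with His-tagged UGT-enriched insect-cell membranes (5 or 50 µg): aglycone 0.2–300 µM in 10% DMSO, 5 mM UDPGA, 10 mM MgCl₂, 50 mM phosphate pH 7.4, 15–60 min at 37°C. Substrate consumption kept at or below 10%. Glucuronides quantified by HPLC in triplicate, rates normalized to expression, and data fitted to Michaelis-Menten.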

Substrate in data set [13]: C[C@]12CC[C@@H]3c4ccc(O)cc4CC[C@H]3[C@@H]1C[C@@H](O)[C@@H]2O
The data set can be described thus: Drug metabolism assessed as recombinant human C-terminal His-tagged UGT1A10-mediated estriol-3-glucuronide formation after 15 to 60 mins by Michaelis-Menten equation analysis in presence of UDPGA. In kind it is ADME. The gist of the method:
as §4

Substrate in data set [14]: [H][C@@]12CCc3cc(O)ccc3[C@@]1([H])CC[C@]1(C)[C@H](O)[C@H](O)C[C@@]21[H]
The data set is described as follows: Drug metabolism assessed as recombinant human C-terminal His-tagged UGT1A10-mediated 17-epiestriol-3-glucuronide formation after 15 to 60 mins by Michaelis-Menten equation analysis in presence of UDPGA. In kind it is ADME. The gist of the method:
as §2

Substrate in data set [15]: C[C@]12CC[C@@H]3c4ccc(O)cc4CC[C@H]3[C@@H]1C[C@H](O)[C@@H]2O
The data set can be described thus: Drug metabolism assessed as recombinant human C-terminal His-tagged UGT1A10-mediated 16-epiestriol-3-glucuronide formation after 15 to 60 mins by Michaelis-Menten equation analysis in presence of UDPGA. In kind it is ADME. The gist of the method:
as §4

For `C[C@]12CC[C@@H]3c4ccc(O[C@@H]5O[C@H](C(=O)O)[C@@H](O)[C@H](O)[C@H]5O)cc4CC[C@H]3[C@@H]1C[C@@H](O)[C@H]2O`, the Drug metabolism entry in data set [1] was “metabolite_detected”.

On to `C[C@]12CC[C@@H]3c4ccc(O[C@@H]5O[C@H](C(=O)O)[C@@H](O)[C@H](O)[C@H]5O)cc4CC[C@H]3[C@@H]1C[C@@H](O)[C@@H]2O`, for which, in data set [2], the Drug metabolism result was “metabolite_detected”.

`C[C@]12CC[C@@H]3c4ccc(O)cc4CC[C@H]3[C@@H]1C[C@@H](O[C@@H]1O[C@H](C(=O)O)[C@@H](O)[C@H](O)[C@H]1O)[C@H]2O`: the Drug metabolism entry in data set [1] was “metabolite_not_detected”.

As a reminder, the Km is the concentration of substrate that gives half-maximal velocity. The term Vmax denotes the rate approached at saturating substrate. Turning to “UDP-glucuronosyltransferase 1A10 (Homo sapiens; F93G)”, the Km in data set [3] was 230 µM; in [4], 51.1 µM; in [5] it was 186 µM. The Vmax in data set [3] is 0.00754 µmol/min/mg; in data set [4], 0.00571 µmol/min/mg; in [5], 0.00225 µmol/min/mg.

In the case of `C[C@]12CC[C@@H]3c4ccc(O)cc4CC[C@H]3[C@@H]1C[C@H](O)[C@@H]2O[C@@H]1O[C@H](C(=O)O)[C@@H](O)[C@H](O)[C@H]1O`, the Drug metabolism result in data set [6] and in data set [7] was “metabolite_detected” in each case.

Consider `C[C@]12CC[C@@H]3c4ccc(O[C@@H]5O[C@H](C(=O)O)[C@@H](O)[C@H](O)[C@H]5O)cc4CC[C@H]3[C@@H]1C[C@H](O)[C@@H]2O`, for which the Drug metabolism entry in data set [7] is “metabolite_detected”.

In the case of `C[C@]12CC[C@@H]3c4ccc(O)cc4CC[C@H]3[C@@H]1C[C@@H](O)[C@@H]2O[C@@H]1O[C@H](C(=O)O)[C@@H](O)[C@H](O)[C@H]1O`, the Drug metabolism result in [2] is listed as “metabolite_detected”.

For `C[C@]12CC[C@@H]3c4ccc(O)cc4CC[C@H]3[C@@H]1C[C@@H](O[C@@H]1O[C@H](C(=O)O)[C@@H](O)[C@H](O)[C@H]1O)[C@@H]2O`, in data set [2], the Drug metabolism result is “metabolite_detected”.

Regarding `C[C@]12CC[C@@H]3c4ccc(O)cc4CC[C@H]3[C@@H]1C[C@@H](O)[C@H]2O[C@@H]1O[C@H](C(=O)O)[C@@H](O)[C@H](O)[C@H]1O`, the Drug metabolism result in data set [1] and in data set [8] was “metabolite_detected” in each case.

As to `C[C@]12CC[C@@H]3c4ccc(O)cc4CC[C@H]3[C@@H]1C[C@H](O[C@@H]1O[C@H](C(=O)O)[C@@H](O)[C@H](O)[C@H]1O)[C@@H]2O`, the Drug metabolism result in data set [6] and in data set [7] was “metabolite_detected” throughout.

As for `C[C@@]12CC[C@@H]3c4ccc(O)cc4CC[C@H]3[C@@H]1CC[C@@H]2O[C@@H]1O[C@H](C(=O)O)[C@@H](O)[C@H](O)[C@H]1O`, the Drug metabolism result in data set [9] is “metabolite_detected”.

B1: UDP-glucuronosyltransferase 2B7 (Homo sapiens) (protein)
chain: T1 sequence (P16662 whole entry)
As to B1, the Km in [10] was found to be 0.6 µM; in data set [11], 38.4 µM; in [12], 10.3 µM. For the same molecule, the Vmax in data set [10] was found to be 0.00082 µmol/min/mg; in data set [11] it was 0.00387 µmol/min/mg; in data set [12], 0.00151 µmol/min/mg.

B2: UDP-glucuronosyltransferase 1A10 (Homo sapiens) (protein)
chain: T2 sequence (Q9HAW8 whole entry)
In the case of B2, the Km in data set [13] was found to be 68.4 µM; in data set [14], 337 µM; in data set [15], 59.8 µM. Moreover, the Vmax in data set [13] was 0.0012 µmol/min/mg; in data set [14], 0.000958 µmol/min/mg; in [15] it was 0.0077 µmol/min/mg.
